# Laboratory results as given in ChEMBL document CHEMBL1131231, “New azole antifungals. 2. Synthesis and antifungal activity of heterocyclecarboxamide derivatives of 3-amino-2-aryl-1-azolyl-2-butanol” (1998).
# Legend:
# Format in all cases: functional
# Candida albicans [1] = experiment: In vivo antifungal activity against murine candidosis model after peroral administration with 0.5 mg/kg at various time intervals. (percent protection for 100% mortality with untreated group); conditions: route oral
# Summary of the method: (§1)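 Male mice, groups of 10, infected iv with 0.2 mL Candida albicans at (2–8) × 10⁷ cfu/mL. Oral suspension in 1% Tween + 0.2% carboxymethylcellulose in water, given 1, 4 and 24 h post-infection; vehicle controls and a fluconazole group at the same dose. Survival scored on days 1, 2, 3, 5, 7, 9, reported as % surviving on the day untreated, or fluconazole-treated, mortality reached 100%.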
# Candida albicans [2] = experiment: In vivo antifungal activity against murine candidosis model after peroral administration with 0.5 mg/kg at various time intervals. (percent protection for 100% mortality with fluconazole-treated group.); conditions: route oral; summary of the method: as §1
# [3] = The compound was tested in vitro for antifungal activity against 10 yeasts.
# Summary of the method: (§2)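 Agar dilution on Kimmig's agar with 0.5% glycerol; ATCC or clinical isolates, inocula at 10⁵ cfu/mL. Drugs from 800 μg/mL stock in 50% ethanol, 2-fold serial dilutions 80 to 0.03 μg/mL in plates. Incubated 25 °C, 48 h for yeasts, 120 h for filamentous fungi. Value is geometric mean of MICs (μg/mL); >80 taken as 160, ≤0.03 as 0.03.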
# [4] = The compound was tested in vitro for antifungal activity against 6 filamentous fungi.; summary of the method: as §2
SMILES,Protection (Candida albicans [1]) [%],Protection (Candida albicans [2]) [%],MIC [3] [µg/mL],MIC [4] [µg/mL]
Cc1nc(-c2ccccc2)sc1C(=O)N[C@H](C)[C@](O)(Cn1cncn1)c1ccc(F)cc1F,30,0,1.4,7.6
Cc1nc(COc2ccc(Cl)cc2)sc1C(=O)N[C@H](C)[C@](O)(Cn1cncn1)c1ccc(F)cc1F,30,0,0.6,2.9
Cc1cc(-c2ccc(Cl)cc2)sc1C(=O)N[C@H](C)[C@](O)(Cn1cncn1)c1ccc(F)cc1F,100,20,0.3,0.7
Cc1nc(S(=O)(=O)c2ccc(Cl)cc2)sc1C(=O)N[C@H](C)[C@](O)(Cn1cncn1)c1ccc(F)cc1F,0,0,7.6,> 80
Cc1nc(-c2ccc(Br)cc2)sc1C(=O)N[C@H](C)[C@](O)(Cn1cncn1)c1ccc(F)cc1F,100,90,0.6,1.8
C[C@@H](NC(=O)c1ccc(Cl)cc1)[C@](O)(Cn1cncn1)c1ccc(F)cc1F,0,0,3.9,11
C[C@@H](NC(=O)c1cnn(-c2ccc(C(F)(F)F)cc2)c1N)[C@](O)(Cn1cncn1)c1ccc(F)cc1F,,,3.3,28
C[C@@H](NC(=O)c1nnc(-c2ccc(Cl)cc2)o1)[C@](O)(Cn1cncn1)c1ccc(F)cc1F,10,0,49,> 80
Cc1nc(-c2ccc(F)cc2)sc1C(=O)N[C@H](C)[C@](O)(Cn1cncn1)c1ccc(F)cc1F,100,80,1.1,1.8
C[C@@H](NC(=O)c1cnc(-c2ccc(Cl)cc2)s1)[C@](O)(Cn1cncn1)c1ccc(F)cc1F,100,100,0.7,6.3
Cc1sc(-c2ccc(Cl)cc2)nc1C(=O)N[C@H](C)[C@](O)(Cn1cncn1)c1ccc(F)cc1F,,,> 80,> 80
C[C@@H](NC(=O)c1ccc(-c2ccc(C#N)cc2)s1)[C@](O)(Cn1cncn1)c1ccc(F)cc1F,100,100,0.8,> 80
Cc1nc(C)c(C(=O)N[C@H](C)[C@](O)(Cn2cncn2)c2ccc(F)cc2F)s1,0,0,19,> 80
C[C@@H](NC(=O)c1ccc(-c2ccc(Cl)cc2)o1)[C@](O)(Cn1cncn1)c1ccc(F)cc1F,0,0,1.5,> 80
C[C@@H](NC(=O)c1scc(S(=O)(=O)c2ccc(Cl)cc2)c1N)[C@](O)(Cn1cncn1)c1ccc(F)cc1F,20,0,1,10
C[C@@H](NC(=O)c1sc(-c2ccc(Cl)cc2)cc1N)[C@](O)(Cn1cncn1)c1ccc(F)cc1F,0,0,0.6,22
C[C@@H](NC(=O)c1sc(-c2ccc(Cl)cc2)nc1C(F)(F)F)[C@](O)(Cn1cncn1)c1ccc(F)cc1F,100,<70,2,8.9
Cc1nc(-c2ccc(C#N)cc2)sc1C(=O)N[C@H](C)[C@](O)(Cn1ccnc1)c1ccc(F)cc1F,70,0,10,45
C[C@@H](n1ncn(-c2ccc(OCC(F)(F)C(F)F)cc2)c1=O)[C@](O)(Cn1cncn1)c1ccc(F)cc1F,100,100,2.6,8.9

SMILES,Protection (Candida albicans [1]) [%],Protection (Candida albicans [2]) [%],MIC [3] [µg/mL],MIC [4] [µg/mL]
Cc1nc(-c2ccc(C#N)cc2)sc1C(=O)N[C@H](C)[C@](O)(Cn1cncn1)c1ccccc1F,100,60,1.5,5
C[C@@H](NC(=O)c1ccc(-c2ccc(Cl)cc2)cc1)[C@](O)(Cn1cncn1)c1ccc(F)cc1F,100,100,0.3,18
Cc1nc(-c2ccc(Cl)cc2)sc1C(=O)N[C@H](C)[C@](O)(Cn1cncn1)c1ccc(F)cc1F,100,100,0.8,1.2
C[C@@H](NC(=O)c1sc(-c2ccc(C(F)(F)F)cc2)nc1C(F)(F)F)[C@](O)(Cn1cncn1)c1ccc(F)cc1F,90,<20,1.6,17
C[C@@H](NC(=O)c1nsc(-c2ccc(Cl)cc2)n1)[C@](O)(Cn1cncn1)c1ccc(F)cc1F,80,10,1.4,> 80
Cc1nc(-c2sc(-c3ccc(Cl)cc3)nc2C)sc1C(=O)N[C@H](C)[C@](O)(Cn1cncn1)c1ccc(F)cc1F,10,0,1.8,> 80
Cc1nc(-c2ccc(Cl)cc2)n(C)c1C(=O)N[C@H](C)[C@](O)(Cn1cncn1)c1ccc(F)cc1F,100,0,2.6,18
Cc1cc(-c2ccc(C#N)cc2)sc1C(=O)N[C@H](C)[C@](O)(Cn1cncn1)c1ccc(F)cc1F,100,70,0.7,8.9
CCC(C)n1ncn(-c2ccc(N3CCN(c4ccc(OC[C@@H]5CO[C@@](Cn6cncn6)(c6ccc(Cl)cc6Cl)O5)cc4)CC3)cc2)c1=O (stereo not given in full) [ITRACONAZOLE],0,0,5.2,63
Cc1nc(-c2ccc(C(N)=O)cc2)sc1C(=O)N[C@H](C)[C@](O)(Cn1cncn1)c1ccc(F)cc1F,0,0,20,> 80
Cc1nc(-c2ccc(C#N)cc2)sc1C(=O)N[C@H](C)[C@](O)(Cn1cncn1)c1ccc(Cl)cc1Cl,100,100,0.4,5
Cc1nc(-c2ccc(C(C)(C)C)cc2)sc1C(=O)N[C@H](C)[C@](O)(Cn1cncn1)c1ccc(F)cc1F,0,0,2.1,8.9
Cc1nc(-c2ccc(C#N)cc2)sc1C(=O)N[C@H](C)[C@](O)(Cn1cncn1)c1ccc(C(F)(F)F)cc1,0,0,2,> 80
C[C@@H](NC(=O)c1ccc(-c2cc(C(F)(F)F)nn2C)s1)[C@](O)(Cn1cncn1)c1ccc(F)cc1F,10,0,2.3,28
C[C@@H](NC(=O)c1cccc(-c2ccc(Cl)cc2)c1)[C@](O)(Cn1cncn1)c1ccc(F)cc1F,40,0,0.3,> 80
Cc1c(C(=O)N[C@H](C)[C@](O)(Cn2cncn2)c2ccc(F)cc2F)cnn1C,,,> 80,> 80
C[C@@H](n1cnc2cc(-c3ccc(-n4ncnn4)cc3)sc2c1=O)[C@](O)(Cn1cncn1)c1ccc(F)cc1F,,,1.9,> 80
Cc1nc(Br)sc1C(=O)N[C@H](C)[C@](O)(Cn1cncn1)c1ccc(F)cc1F,,,4.6,32
CCCS(=O)(=O)c1csc(C(=O)N[C@H](C)[C@](O)(Cn2cncn2)c2ccc(F)cc2F)c1N,,,4.4,23
